Test results: ChEMBL document CHEMBL1146231, “Novel semisynthetic derivative of antibiotic Eremomycin active against drug-resistant gram-positive pathogens including Bacillus anthracis” (J Med Chem, 2007)
Converted amounts (≈) assume the structure as drawn. The source made the active and inactive calls. The calls are words filed in the database; no cut-off is given here.

What was measured:
[1] = tested on: Enterococcus faecalis; assay: Antimicrobial activity against vancomycin-resistant Enterococcus faecalis Enfa_t29862 isolate; type: functional
Procedure, shortened: (§1)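 MICs were run by broth microdilution as recommended by NCCLS, in cation-adjusted Mueller-Hinton broth. Compound was serially diluted 2-fold, over a final range of 64 to 0.03 µg/mL after inoculation.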

[2] = tested on: Staphylococcus aureus; assay: Antimicrobial activity against glycopeptide intermediate resistant Staphylococcus aureus 3793 isolate; type: functional; procedure, shortened: as §1
[3] = tested on: Enterococcus faecium; assay: Antimicrobial activity against vancomycin-resistant Enterococcus faecium 569 isolate; type: functional; procedure, shortened: as §1
[4] = tested on: Enterococcus faecalis; assay: Antimicrobial activity against vancomycin-susceptible Enterococcus faecalis 559 isolate; type: functional; procedure, shortened: as §1
[5] = tested on: Staphylococcus haemolyticus; assay: Antimicrobial activity against Staphylococcus haemolyticus 602 isolate; type: functional; procedure, shortened: as §1
[6] = tested on: Staphylococcus aureus; assay: Antimicrobial activity against methicillin-resistant Staphylococcus aureus Stau_HIP5827 isolate; type: functional; procedure, shortened: as §1
[7] = tested on: Staphylococcus aureus; assay: Antimicrobial activity against glycopeptide intermediate resistant Staphylococcus aureus 3798 isolate; type: functional; procedure, shortened: as §1
[8] = tested on: Enterococcus faecalis; assay: Antimicrobial activity against vancomycin-resistant Enterococcus faecalis Enfa_vre-2 isolate; type: functional; procedure, shortened: as §1
[9] = tested on: Escherichia coli; assay: Antimicrobial activity against Escherichia coli Esco_25922 isolate; type: functional
[10] = tested on: Enterococcus faecalis; assay: Antimicrobial activity against vancomycin-resistant Enterococcus faecalis 560 isolate; type: functional; procedure, shortened: as §1
[11] = tested on: Enterococcus faecalis; assay: Antimicrobial activity against vancomycin-susceptible Enterococcus faecalis Enfa_29212 isolate; type: functional; procedure, shortened: as §1
[12] = tested on: Bacillus anthracis; assay: Protection against Bacillus anthracis challenged BALB/c mouse at 25 mg/kg, iv; type: functional, organism-based; design: dose 25 mg/kg
[13] = tested on: Mus musculus; assay: Survival of BALB/c mouse infected with Staphylococcus aureus PGO#172 assessed as mortality at 50 mg/kg, iv; type: functional, organism-based; design: dose 50 mg/kg
Procedure, shortened: (§2)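 Mice received a lethal dose of S. aureus PGO#172 (ATCC#29213) by intraperitoneal injection. They were treated with an iv bolus at 1, 5, 10, 25 or 50 mg/kg, in groups of five. Mortality was the endpoint, and ED50 was derived from the dose-response.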

[14] = tested on: Mus musculus; assay: Survival of BALB/c mouse infected with Staphylococcus aureus PGO#172 assessed as mortality at 1 mg/kg, iv; type: functional, organism-based; design: dose 1 mg/kg; procedure, shortened: as §2
[15] = tested on: Bacillus anthracis; assay: Protection against Bacillus anthracis challenged BALB/c mouse at 50 mg/kg, iv; type: functional, organism-based; design: dose 50 mg/kg
[16] = tested on: Bacillus anthracis; assay: Antimicrobial activity against Bacillus anthracis HH105-5R isolate; type: functional
[17] = tested on: Bacillus anthracis; assay: Antimicrobial activity against Bacillus anthracis HHT105-5R isolate; type: functional
[18] = tested on: Mus musculus; assay: Survival of pulmonary anthrax BALB/c mouse model infected with Bacillus anthracis Ames at 30 mg/kg, sc after 6 days; type: functional; conditions: 144 h, route subcutaneous
[19] = tested on: Bacillus anthracis; assay: Antimicrobial activity against Bacillus anthracis HH113-6R isolate; type: functional
[20] = tested on: Bacillus anthracis; assay: Antimicrobial activity against Bacillus anthracis HH105-5 isolate; type: functional
[21] = tested on: Bacillus anthracis; assay: Antimicrobial activity against Bacillus anthracis HH105-6 isolate; type: functional
[22] = tested on: Mus musculus; assay: Survival of BALB/c mouse pulmonary challenged with Bacillus anthracis at 114 mg/kg, po; type: functional
[23] = tested on: Mus musculus; assay: Protection against pulmonary anthrax BALB/c mouse model infected with Bacillus anthracis at 135 mg/kg, po after 6 days; type: functional; conditions: 144 h
[24] = tested on: Bacillus anthracis; assay: Protection against Bacillus anthracis challenged BALB/c mouse at 106 mg/kg, iv after 3 days; type: functional, organism-based; design: dose 106 mg/kg
[25] = tested on: Staphylococcus epidermidis; assay: Antimicrobial activity against Staphylococcus epidermidis 533 isolate; type: functional; procedure, shortened: as §1
[26] = tested on: Enterococcus faecium; assay: Antimicrobial activity against vancomycin-susceptible Enterococcus faecium 568 isolate; type: functional; procedure, shortened: as §1

Question: Which MIC [1] does the source give for `CN[C@H](CC(C)C)C(=O)N[C@H]1C(=O)N[C@@H](CC(N)=O)C(=O)N[C@H]2C(=O)N[C@H]3C(=O)N[C@H](C(=O)N[C@H](C(=O)O)c4cc(O)cc(O)c4-c4cc3ccc4O)[C@H](O)c3ccc(c(Cl)c3)Oc3cc2cc(c3O[C@@H]2O[C@H](CO)[C@@H](O)[C@H](O)[C@H]2O[C@H]2C[C@](C)(N)[C@H](O)[C@H](C)O2)Oc2ccc(cc2Cl)[C@H]1O` [VANCOMYCIN] here?
Answer: Its MIC is over 64 µg/mL.

Question: What about the MIC [2] of the same compound?
Answer: Its MIC is 16 µg/mL (≈ 11 µM).

Question: And the MIC [3]?
Answer: The MIC was over 128 µg/mL.

Question: What about the MIC [4] of the same compound?
Answer: Its MIC is 1 µg/mL (≈ 0.69 µM).

Question: What about the MIC [5] of the same compound?
Answer: Its MIC is 2 µg/mL (≈ 1.38 µM).

Question: What about the MIC [6] of the same compound?
Answer: Its MIC is 8 µg/mL (≈ 5.52 µM).

Question: What about the MIC [7] of the same compound?
Answer: The MIC was 8 µg/mL (≈ 5.52 µM).

Question: And the MIC [8]?
Answer: The MIC was over 64 µg/mL.

Question: What about the MIC [9] of the same compound?
Answer: The MIC was over 50 µg/mL.

Question: And the MIC [10]?
Answer: Its MIC is over 128 µg/mL.

Question: And the MIC [11]?
Answer: The MIC was 2 µg/mL (≈ 1.38 µM).

Question: `CN[C@H](CC(C)C)C(=O)N[C@H]1C(=O)N[C@@H](CC(N)=O)C(=O)N[C@H]2C(=O)N[C@H]3C(=O)N[C@H](C(=O)N[C@@H](C(=O)NC45CC6CC(CC(C6)C4)C5)c4cc(O)cc(O)c4-c4cc3ccc4O)[C@H](O[C@@H]3C[C@@](C)(N)[C@H](O)[C@@H](C)O3)c3ccc(cc3)Oc3cc2cc(c3O[C@H]2O[C@@H](CO)[C@H](O)[C@@H](O)[C@@H]2O[C@H]2C[C@](C)(N)[C@@H](O)[C@H](C)O2)Oc2ccc(cc2Cl)[C@H]1O` was tested. Which Activity [12] did it give?
Answer: The Activity was “Active”.

Question: What about the Activity [13] of the same compound?
Answer: The Activity was “Active”.

Question: And the Activity [14]?
Answer: Its Activity is “inactive”.

Question: What about the Activity [15] of the same compound?
Answer: The Activity was “Active”.

Question: How did the MIC [16] turn out when `O=C(O)c1cn(C2CC2)c2cc(N3CCNCC3)c(F)cc2c1=O` [CIPROFLOXACIN] was run?
Answer: Its MIC is 4 µg/mL (≈ 12.1 µM).

Question: And the MIC [17]?
Answer: The MIC was 8 µg/mL (≈ 24.1 µM).

Question: And the survival at 30 mg/kg [18]?
Answer: The survival at 30 mg/kg was 75%.

Question: What about the MIC [19] of the same compound?
Answer: The MIC was 4 µg/mL (≈ 12.1 µM).

Question: What about the MIC [20] of the same compound?
Answer: The MIC was 8 µg/mL (≈ 24.1 µM).

Question: And the MIC [21]?
Answer: Its MIC is 32 µg/mL (≈ 96.6 µM).

Question: What about the survival at 114 mg/kg [22] of the same compound?
Answer: Its survival at 114 mg/kg is 87.5%.

Question: What about the survival at 135 mg/kg [23] of the same compound?
Answer: The survival at 135 mg/kg was 75%.

Question: What about the Activity [24] of the same compound?
Answer: Its Activity is “Active”.

Question: Which MIC [25] does the source give for `CN[C@H](CC(C)C)C(=O)N[C@H]1C(=O)N[C@@H](CC(N)=O)C(=O)N[C@H]2C(=O)N[C@H]3C(=O)N[C@H](C(=O)N[C@H](C(=O)NC(C)C4C5CC6CC(C5)CC4C6)c4cc(O)cc(O)c4-c4cc3ccc4O)[C@H](O[C@@H]3C[C@@](C)(N)[C@H](O)[C@@H](C)O3)c3ccc(cc3)Oc3cc2cc(c3O[C@H]2O[C@@H](CO)[C@H](O)[C@@H](O)[C@@H]2O[C@H]2C[C@](C)(N)[C@@H](O)[C@H](C)O2)Oc2ccc(cc2Cl)[C@H]1O` (stereo not given in full) here?
Answer: The MIC was 0.5 µg/mL (≈ 0.291 µM).

Question: And the MIC [26]?
Answer: The MIC was 0.5 µg/mL (≈ 0.291 µM).

Question: And the MIC [2]?
Answer: Its MIC is 4 µg/mL (≈ 2.33 µM).

Question: What about the MIC [3] of the same compound?
Answer: The MIC was 16 µg/mL (≈ 9.31 µM).

Question: What about the MIC [4] of the same compound?
Answer: The MIC was 1 µg/mL (≈ 0.582 µM).

Question: What about the MIC [5] of the same compound?
Answer: The MIC was 1 µg/mL (≈ 0.582 µM).

Question: What about the MIC [7] of the same compound?
Answer: Its MIC is 2 µg/mL (≈ 1.16 µM).

Question: What about the MIC [10] of the same compound?
Answer: Its MIC is 16 µg/mL (≈ 9.31 µM).

Question: With `CN[C@H](CC(C)C)C(=O)N[C@H]1C(=O)N[C@@H](CC(N)=O)C(=O)N[C@H]2C(=O)N[C@H]3C(=O)N[C@H](C(=O)N[C@H](C(=O)O)c4cc(O)cc(O)c4-c4cc3ccc4O)[C@H](O[C@@H]3C[C@@](C)(N)[C@H](O)[C@@H](C)O3)c3ccc(cc3)Oc3cc2cc(c3O[C@H]2O[C@@H](CO)[C@H](O)[C@@H](O)[C@@H]2O[C@H]2C[C@](C)(N)[C@@H](O)[C@H](C)O2)Oc2ccc(cc2Cl)[C@H]1O` [EREMOMYCIN] as the compound, how does the MIC [25] read?
Answer: The MIC was 0.25 µg/mL (≈ 0.16 µM).

Question: And the MIC [26]?
Answer: The MIC was 0.5 µg/mL (≈ 0.321 µM).

Question: And the MIC [2]?
Answer: The MIC was 8 µg/mL (≈ 5.13 µM).

Question: What about the MIC [3] of the same compound?
Answer: The MIC was over 128 µg/mL.

Question: And the MIC [4]?
Answer: Its MIC is 0.5 µg/mL (≈ 0.321 µM).

Question: And the MIC [5]?
Answer: Its MIC is 0.25 µg/mL (≈ 0.16 µM).

Question: What about the MIC [7] of the same compound?
Answer: Its MIC is 8 µg/mL (≈ 5.13 µM).

Question: What about the MIC [10] of the same compound?
Answer: The MIC was over 128 µg/mL.
